Assay outcomes from PubChem.
Compounds with a hit are over-represented: about 5.1% of the library has one in this group of screens.
NF-kB neuron act: NF-kB expression increase, human neuronal cells; NF-kB reporter expression; stronger effect = higher value; fold change at 12.5 µM; 190,000 compounds, 1.6% hits; AID 1239; in the data active means fold change above about 3.3
STAT3 blocker: reduces IL-6 driven STAT3 reporter signal | U3A cells, IL-6 STAT3-luciferase reporter, luminescence; host cell line lacks STAT1 | inhibition, % at 5.5 µM | 190,000 compounds, 0.89% hits | AID 862;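 active means inhibition above the mean inhibition across all screened compounds plus 3 SD, cut at about 44% in these data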;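 further: 0% = DMSO only wells and 100% = 100 µM nifuroxazide control wells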
APP 5'UTR act: activates APP 5'UTR luciferase reporter | 190,000 compounds, 1% hits | SH-SY5Y APP 5'UTR luciferase reporter, luminescence; zero percent = DMSO vehicle wells | activation, % at 2 µM | AID 1276;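 active means activation above a set limit, based on mean plus 3 SD of controls, cut at about 140% in these data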
STAT1 activator: activators of IFN-gamma induced STAT1 signaling. NIH 3T3 STAT1-luciferase reporter, luminescence; 100% = IFN-gamma alone, no compound. activation (% of control), % at 5.5 µM. 200,000 compounds, 2.6% hits. AID 932;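 active means activation above the screen-wide mean activation plus 3 SD, cut at about 130% in these data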;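 further: raw ratio to IFN-gamma control signal so 100% means no change and 0% no light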
STAT1 inh: STAT1 signaling inhibition; AID 920; inhibition, % at 5.5 µM; NIH 3T3 STAT1-luciferase reporter, IFN-gamma, luminescence; 200,000 compounds, 0.35% hits;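 active means inhibition above a set limit, the mean inhibition across all tested compounds plus 3 SD, cut at about 34% in these data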;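 further: 0% = IFN-gamma with DMSO and 100% = IFN-gamma with 300 µM nifuroxazide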
STAT3 activator: activators of IL-6 induced STAT3 signaling | U3A cells, IL-6 STAT3-luciferase reporter, luminescence; 100% = signal with IL-6 EC80 alone | activation (% of control), % at 5.6 µM | 190,000 compounds, 0.91% hits;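 active means activation above the screen-wide mean of compound activation plus 3 SD, cut at about 130% in these data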;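 further: 0% = background luminescence of wells with medium and substrate only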
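Material: STAT3-luciferase reporter U3A cells; Probe or stimulus: IL-6 (33 ng/mL); Incubation: compound pre-incubation 1 h before IL-6, then 6 h stimulation at 37 °C; Technique: luminescence from STAT3-driven luciferase reporter; Evaluation: % activation versus median of IL-6-stimulated wells; Controls: IL-6-only high control.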
Starred values were filed as active, the others as inactive; . = no result shown.

SMILES	NF-kB neuron act	STAT3 blocker	APP 5'UTR act	STAT1 activator	STAT1 inh	STAT3 activator
CCOC(=O)CNC(=O)CSc1nc(C)cc(C)c1C#N	1.2	21	-3	88	13	86
c1ccc(-c2ccc(-c3csnn3)cc2)cc1	2.1	-4	8	132*	-36	112
O=C(NC1=NCCS1)c1cccc2ccccc12	1.5	1	16	120	-24	109
CCCC[N+](CC#Cc1ccccc1)(CCCC)CCCS(=O)(=O)[O-]	1.3	-12	32	99	-1	111
O=C(Nc1ccc2c(c1)nc1n2CCOC1)c1ccco1	1.7	5	47	121	-23	99
COC(=O)c1ccccc1OCCCN(C)C	1	23	-6	90	11	82
COc1ccc2c(Cl)c(C(=O)NCC3CCCO3)sc2c1Cl (configuration not stated)	1.3	2	18	109	-7	96
Cn1c(=NC(=O)c2cccc([N+](=O)[O-])c2)sc2ccccc21	4.2*	-41	104	170*	-76	136*
COCCn1c(C)cc(C2=NNC(=Nc3ccc(OC)cc3)SC2)c1C	0.85	-9	-7	102	-2	112
Cc1ccc(N/N=C(\C#N)C(=N)N2CCOCC2)cc1	1.9	-13	22	137*	-41	114
CN(C)S(=O)(=O)c1ccc(NC(=O)CNc2cc(S(=O)(=O)N3CCCC3)ccc2OCC(F)(F)F)cc1	1	7	-8	90	11	92
CCCCCCc1ccc(-c2ncc(N)cn2)cc1	4.4*	3	70	139*	-42	100
Cc1ccc(NC(=O)Nc2cc(C)on2)cc1	1.9	14	67	130*	-32	92
COc1ccc(/C=C/C(=O)C23CC4CC(CC(C4)C2)C3)cc1CN1CCOCC1	1.3	-5	12	95	5	106
O=C(O)CSc1nnnn1-c1ccc2c(c1)OCCO2	0.92	2	8	105	-5	96
Clc1ccc(-c2nnc(N3CCCC3)nn2)cc1	4.6*	-4	44	137*	-41	110
O=C(NCc1ccco1)c1ccc2c(c1)C(=O)c1ccccc1-2	1.5	8	21	133*	-19	95
COCCNC(=O)C(c1cccs1)N(C(=O)Cn1nnc2ccccc21)c1ccccc1 (configuration not stated)	0.95	2	23	105	-6	103
CC(C)c1ccc(NC(=S)NNC(=O)c2cccs2)cc1	2.7	7	81	144*	-50	100
CC(/C=N/N1CCN(c2ccccc2)CC1)=C\c1ccccc1	1.6	6	2	102	-2	99
Cc1cccc(N2CCN(C(=O)CCCOc3ccccc3)CC2)c1C	2	-12	101	132*	-35	115
O=C(Cc1ccc(Cl)cc1)Nc1ccc(N2CCN(C(=O)c3ccco3)CC2)cc1	0.83	15	-6	98	-3	91
Nc1ccc2nc(-c3ccc(Cl)cc3)[nH]c2c1	8.5*	.	61	.	.	.
CC(C)(C)c1ccc(C2CC2C(=O)N/N=C\c2ccc[nH]2)cc1 (configuration not stated)	0.85	71*	-80	56	46*	42
C=CCn1c(SCc2c(C)noc2C)nc2cc(C(=O)O)ccc2c1=O	2.8	13	-3	102	-2	92
SMILES	NF-kB neuron act	STAT3 blocker	APP 5'UTR act	STAT1 activator	STAT1 inh	STAT3 activator
Cc1c(N(C(=O)Cc2cccs2)C2(C(=O)NC3CCCC3)CCCCC2)c(=O)n(-c2ccccc2)n1C	4.1*	12	9	97	2	100
CC(/C=N/NC(=O)Cn1nccc1C)=C\c1ccc(C(C)C)cc1	1.1	-8	11	129*	-33	109
COC(=O)Cc1ccc(NC(=S)Nc2ccccn2)cc1	1.6	23	19	113	-16	84
c1ccc2c(-c3cc(C4CCNCC4)[nH]n3)cccc2c1	0.85	6	10	104	-4	99
Cc1ccc(C)c(SCC(=O)c2ccc[nH]2)c1	1.6	16	-11	104	-4	87
Cc1ccc(C)c(NC(=O)/C(C#N)=C/c2ccc(Sc3nncn3C)c([N+](=O)[O-])c2)c1	1.2	7	-12	100	1	97
COc1ccc(-c2cn3cc(C)ccc3n2)cc1F	2.4	87*	147*	40	63*	26
COc1cc(C(=O)N2CCN(c3ccccc3)CC2)c([N+](=O)[O-])cc1OC	1.1	8	9	96	4	96
O=C(Cn1c(C(F)(F)F)nc2ccccc21)N=Nc1c(O)[nH]c2ccc(Br)cc12	1.1	-5	-2	98	3	106
O=C(N/N=C/c1ccc(OC(=O)c2ccccc2)c([N+](=O)[O-])c1)c1ccc(O)cc1	1.1	2	19	91	10	95
Cc1cc(C(=O)Cn2nc(C(=O)O)c3ccccc3c2=O)c(C)n1-c1ccc(F)cc1	0.87	12	-3	109	-10	93
O=c1c2c(nc3cc(-c4ccccc4)[nH]n13)CCC2	3.7*	24	103	135*	-38	83
CN(C)c1ccc(/C=C2\CCCCC2=O)cc1	4.2*	-6	160*	121	-23	101
Cc1cccc(C)c1NC(=O)CS(=O)CC(=O)NCC1OCCc2ccccc21 (configuration not stated)	1.1	6	16	102	-4	101
O=c1c(Br)c(N2CCCC2)cnn1-c1ccccc1	2.7	-5	93	143*	-48	102
Cc1cccc2c1-c1sc(C(=O)Nc3cccc([N+](=O)[O-])c3C)cc1CO2	0.98	23	5	98	2	86
Cn1/c(=N/NC(=O)c2ccccc2F)sc2ccccc21	2	3	79	149*	-52	102
COc1ccc(CCNC(=O)c2cc(-c3ccco3)on2)cc1OC	4.5*	-3	5	108	-11	111
C=C(C)C1CC=C(C)/C(=N/NC(=O)c2cccs2)C1 (configuration not stated)	3.2	-3	63	129*	-33	101
COc1ccc(-c2noc(CCc3ccccc3)n2)cc1	1.6	8	40	134*	-40	97
COC(=O)c1ccc(-c2ccc(/C=N/N3C(=O)C4C5C=CC(C6CC56)C4C3=O)o2)cc1 (configuration not stated)	1.4	-4	36	138*	-42	105
CN(C(=O)c1cccnc1)c1nnc(-c2cnccn2)s1	1.3	10	7	117	-18	95
CC(C)CC(=O)Nc1cccc(C(C)O)c1 (configuration not stated)	1.1	-2	9	104	-6	102
O=C(CCCOc1ccccc1)N1CCN(c2ccccc2)CC1	2	-2	24	131*	-32	103
